{
  "source": "ChEMBL document CHEMBL1136746",
  "about": "(2003)",
  "key": {"Caco-2": {"system": "Caco-2", "test": "Apparent Permeability through Caco-2 cell monolayers (n = 4)", "assay_type": "functional, cell-based", "conditions": "Homo sapiens", "outline": "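Caco-2 cells seeded on polycarbonate inserts (0.45 µm pore, 6.5 mm) and grown 21 days to differentiate; TEER >400 Ω/cm² before and after. ³H-acetylated peptide or [¹⁴C]mannitol (200 µM) added apically in HBSS/25 mM HEPES pH 7.4, 37 °C, shaken 400 rpm. Receiver chamber swapped at 30, 90, 150 min; scintillation counting. Papp averaged over four replicates.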"}, "Rattus norvegicus [1]": {"species": "Rattus norvegicus", "test": "Reduction in the amplitude of the nACh-activated current in rat parasympathetic ganglia", "assay_type": "functional, organism-based"}, "Rattus norvegicus [2]": {"species": "Rattus norvegicus", "test": "Reduction in the amplitude of the nACh-activated current in rat parasympathetic ganglia at a concentration of 22 nM to that of control response (n =4)", "assay_type": "functional", "design": "scale not given: the % may be the effect or the level left"}, "Rattus norvegicus [3]": {"species": "Rattus norvegicus", "test": "Reduction in the nACh-activated current in rat parasympathetic ganglia at a concentration of 4.5 nM to that of control response (n =3)", "assay_type": "functional", "design": "scale not given: the % may be the effect or the level left"}, "Rattus norvegicus [4]": {"species": "Rattus norvegicus", "test": "Percent Hemolysis observed in rat red blood cells when Treated with 1 mM concentration", "assay_type": "functional"}, "Rattus norvegicus [5]": {"species": "Rattus norvegicus", "test": "Percent Hemolysis observed in rat red blood cells when Treated with 2 mM concentration", "assay_type": "functional"}, "Rattus norvegicus [6]": {"species": "Rattus norvegicus", "test": "Percent Hemolysis observed in rat red blood cells when Treated with 5 mM concentration", "assay_type": "functional"}, "Rattus norvegicus [7]": {"species": "Rattus norvegicus", "test": "Reduction in the amplitude of the nACh-activated current in rat parasympathetic ganglia at a concentration of 222 nM to that of control response (n =3)", "assay_type": "functional", "design": "scale not given: the % may be the effect or the level left"}, "Rattus norvegicus [8]": {"species": "Rattus norvegicus", "test": "Reduction in the amplitude of the nACh-activated current in rat parasympathetic ganglia at 10 uM (n = 3); No effect", "assay_type": "functional, organism-based", "outline": "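Perforated-patch whole-cell recording with 240 µg/mL amphotericin B in the pipette (K₂SO₄/KCl/MgSO₄/HEPES, pH 7.2). Bath: NaCl/KCl/CaCl₂/MgCl₂/glucose/HEPES. ACh 500 µM plus atropine 100 nM applied 2 s by piezo. Peptide is present in pipette and perfusate. Current is expressed as % of control, mean ± SEM.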"}, "Rattus norvegicus [9]": {"species": "Rattus norvegicus", "test": "Reduction in the amplitude of the nACh-activated current in rat parasympathetic ganglia at a concentration of 22 nM to that of control response (n =2)", "assay_type": "functional", "design": "scale not given: the % may be the effect or the level left"}},
  "note": "Values joined by “and” are separate entries in the source; they are usually repeats but may differ in a detail not shown here. Equal values may be shown once. Active and inactive are the calls of the source. The rule behind the calls is not given here.",
  "data": [
    {"smiles": "CCCCCCCCCCC(NCC(=O)N[C@H]1CSSC[C@@H]2NC(=O)[C@H](C(C)C)NC(=O)[C@@H]3CCCN3C(=O)[C@H](CC(N)=O)NC(=O)[C@H](CO)NC(=O)[C@H](CSSC[C@@H](C(=O)O)NC(=O)[C@H](CC(C)C)NC(=O)[C@H](CC(N)=O)NC(=O)[C@H](CO)NC(=O)[C@H](Cc3c[nH]cn3)NC(=O)[C@H](CCC(=O)O)NC(=O)[C@H](CC(C)C)NC(=O)[C@H](Cc3c[nH]cn3)NC2=O)NC1=O)C(=O)O", "note": "(stereo partly specified)", "values": [
      {"measurement": "Papp", "setting": "Caco-2", "value": "4.97 10e-6 cm s-1"},
      {"measurement": "IC50", "setting": "Rattus norvegicus [1]", "value": 12.8, "unit": "nM"},
      {"measurement": "Control", "setting": "Rattus norvegicus [2]", "value": 57, "unit": "%"},
      {"measurement": "Control", "setting": "Rattus norvegicus [3]", "value": 92, "unit": "%"},
      {"measurement": "Hemolysis", "setting": "Rattus norvegicus [4]", "value": 1.04, "unit": "%"},
      {"measurement": "Hemolysis", "setting": "Rattus norvegicus [5]", "value": 0.45, "unit": "%"},
      {"measurement": "Hemolysis", "setting": "Rattus norvegicus [6]", "value": 0.83, "unit": "%"},
      {"measurement": "Control", "setting": "Rattus norvegicus [7]", "value": 47, "unit": "%"}
    ]},
    {"smiles": "CCCCCCCCCCC1C(=O)[C@H](CC(N)=O)NC(=O)[C@H](CO)NC(=O)[C@@H]2CSSC[C@@H](C(=O)O)NC(=O)[C@H](CC(C)C)NC(=O)[C@H](CC(N)=O)NC(=O)[C@H](CO)NC(=O)[C@H](Cc3c[nH]cn3)NC(=O)[C@H](CCC(=O)O)NC(=O)[C@H](CC(C)C)NC(=O)[C@H](Cc3c[nH]cn3)NC(=O)[C@H](CSSC[C@H](NC(=O)CN)C(=O)N2)NC(=O)[C@H](C(C)C)NC(=O)[C@@H]2CCCN12", "note": "(stereo partly specified)", "values": [
      {"measurement": "Reduction", "setting": "Rattus norvegicus [8]", "value": "inactive"}
    ]},
    {"smiles": "CC(C)C[C@@H]1NC(=O)[C@H](CC(N)=O)NC(=O)[C@H](CO)NC(=O)[C@H](Cc2c[nH]cn2)NC(=O)[C@H](CCC(=O)O)NC(=O)[C@H](CC(C)C)NC(=O)[C@H](Cc2c[nH]cn2)NC(=O)[C@@H]2CSSC[C@H](NC(=O)CN)C(=O)N[C@@H](CSSC[C@@H](C(=O)O)NC1=O)C(=O)N[C@@H](CO)C(=O)N[C@@H](CC(N)=O)C(=O)N1CCC[C@H]1C(=O)N[C@@H](C(C)C)C(=O)N2", "values": [
      {"measurement": "Papp", "setting": "Caco-2", "value": "20.5 10e-6 cm s-1"},
      {"measurement": "IC50", "setting": "Rattus norvegicus [1]", "value": 10, "unit": "nM"},
      {"measurement": "Control", "setting": "Rattus norvegicus [3]", "value": 90, "unit": "%"},
      {"measurement": "Hemolysis", "setting": "Rattus norvegicus [4]", "value": 0.53, "unit": "%"},
      {"measurement": "Control", "setting": "Rattus norvegicus [9]", "value": "57% and 41%"},
      {"measurement": "Hemolysis", "setting": "Rattus norvegicus [5]", "value": 0.83, "unit": "%"},
      {"measurement": "Hemolysis", "setting": "Rattus norvegicus [6]", "value": 1.35, "unit": "%"}
    ]}
  ]
}
